MsrA inhibitor = inhibits bovine methionine sulfoxide reductase A. 0.75% of 360,000 active. inhibition, % at 15.5 µM. AID 651718. purified bovine MsrA, absorbance read-out; in the data active = inhibition above about 4.5%;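 note: 0% = vehicle wells with enzyme and 100% = reference inhibitor wells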
MC4R antagonist = blocks human MC4R cAMP signaling; P32245; MC4R-expressing cells, MTII-stimulated cAMP, LANCE TR-FRET; inhibition, % at 6.5 µM; 0.48% of 360,000 active;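 active = inhibition above its plate's cutoff, the mean of tested wells on that plate plus 3 SD, cut at about 29% in these data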;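 note: 0% = Melanotan II alone and 100% = Melanotan II plus saturating MCL0020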
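material = U2OS cells stably expressing human melanocortin 4 receptor (MC4R) | also added = Melanotan II challenge | dosing = single nominal compound dose of 6.5 µM | detection = TR-FRET with Eu-cAMP and labeled anti-cAMP, 671 nm | replication = singlicate | timing = compound 30 min, challenge 1 h, detection 1 h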
MC4R barr agon = human MC4R agonism via beta-arrestin | P32245 | 0.98% of 360,000 active | U2OS MC4R beta-arrestin complementation, luminescence; percent of melanotan II response, DMSO zero | activation, % at 8.9 µM;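 active = activation above a per-plate cutoff, the mean activation of sample wells on that plate plus 3 SD, cut at about 8% in these data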
MsrA act = activators of bovine methionine sulfoxide reductase A; purified bovine MsrA, absorbance read-out; activation, % at 10.6 µM; 0.3% of 360,000 active; AID 602163; in the data active = activation above about 7.5%;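 note: 0% = vehicle and 100% = reference activator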
MC4R barr ag = human MC4R beta-arrestin agonism confirmation; shares compounds with MC4R barr agon; activation, % at 8.9 µM; 31% of 2,400 active; U2OS MC4R beta-arrestin recruitment, luminescence; scaled DMSO 0%, Melanotan II 100%;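 active = mean activation across replicates above the hit cutoff set in the earlier primary screen, cut at about 8% in these data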
MOR DOR agonist = counter-screen for MC4R agonists: agonists of mu-delta opioid heterodimer. shares compounds with MC4R barr agon. U2OS PathHunter beta-arrestin, beta-gal luminescence; percent of deltorphin B response, DMSO zero. activation, % at 9.2 µM. 5.8% of 2,400 active. AID 602194;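 active = mean activation across replicates exceeds the hit threshold derived in the earlier primary screen, cut at about 18% in these data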;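 note: 100% = deltorphin B at 0.9 µM final and 0% = DMSO alone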
Target sequence (P35372 whole entry, looked up): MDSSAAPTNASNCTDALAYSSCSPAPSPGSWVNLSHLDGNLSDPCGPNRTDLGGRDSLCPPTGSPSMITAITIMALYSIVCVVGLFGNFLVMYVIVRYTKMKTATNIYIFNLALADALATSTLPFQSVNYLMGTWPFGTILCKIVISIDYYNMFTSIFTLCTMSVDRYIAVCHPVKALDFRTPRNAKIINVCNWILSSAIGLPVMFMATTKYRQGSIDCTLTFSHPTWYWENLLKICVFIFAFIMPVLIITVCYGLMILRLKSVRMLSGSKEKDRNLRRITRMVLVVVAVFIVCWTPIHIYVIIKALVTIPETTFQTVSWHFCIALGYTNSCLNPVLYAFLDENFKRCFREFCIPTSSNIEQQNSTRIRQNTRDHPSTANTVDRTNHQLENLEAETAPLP
Target sequence (P41143 whole entry, looked up): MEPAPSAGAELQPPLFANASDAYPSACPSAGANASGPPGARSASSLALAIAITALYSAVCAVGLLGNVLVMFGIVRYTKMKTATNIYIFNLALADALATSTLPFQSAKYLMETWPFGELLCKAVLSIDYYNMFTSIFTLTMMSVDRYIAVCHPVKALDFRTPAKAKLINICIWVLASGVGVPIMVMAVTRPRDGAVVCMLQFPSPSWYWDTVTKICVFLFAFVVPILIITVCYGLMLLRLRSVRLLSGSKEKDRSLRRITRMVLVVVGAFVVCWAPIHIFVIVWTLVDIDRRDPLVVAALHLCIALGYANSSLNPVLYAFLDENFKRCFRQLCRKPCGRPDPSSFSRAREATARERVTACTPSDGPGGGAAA
Numbers without * were called inactive; · = not tested or not shown. Sampled rows, rich in hits. Any-hit rate of the full collection: about 2.3%.

SMILES | MsrA inhibitor | MC4R antagonist | MC4R barr agon | MsrA act | MC4R barr ag | MOR DOR agonist
O=C1c2cccc3c(Cl)ccc(c23)C(=O)N1O | 3 | -4 | -1 | -1 | · | ·
Cc1ccc2[nH]c(=O)c3cc(C(=O)N(CCCOC(C)C)Cc4ccco4)sc3c2c1 | 1 | -3 | 35* | -2 | 34* | 8
Cc1ccc2nc(-c3ccc(SCC(=O)N4CCc5ccccc54)nc3)[nH]c2c1 | 0 | 9 | -1 | -5 | · | ·
COc1ccc(NC(=O)c2cc(-c3cc(C)c(C)cc3O)n[nH]2)c(OC)c1 | 0 | 2 | 15* | -2 | 3 | 6
Cc1cccc(C)c1OCc1cc(C(=O)NCC2CCCCC2)no1 | -1 | -2 | 11* | 8 | 3 | 3
COc1ccc2nc(NC(=O)c3ccc(-n4nc(C)cc4C)cc3)sc2c1 | -1 | -2 | 20* | -4 | -3 | 8
Cc1ccc(C)c(SCC(=O)OC/C(O)=C(\C#N)c2nc3ccccc3[nH]2)c1 | 1 | -10 | 17* | -14 | -1 | 12
COc1ccc(OC)c(NC(=O)c2cc3c(Cl)nc4ccccc4c3s2)c1 | -1 | 5 | 28* | -2 | 6 | 19*
CCOC(=O)c1c(C)[nH]c(C(=O)Cn2nnc(-c3ccccc3)n2)c1C | 0 | 2 | 13* | -1 | 2 | 9
O=C(Nc1ccc2c(c1)OCO2)c1nn(-c2ccccc2)c(=O)c2ccccc12 | 0 | 6 | 11* | -1 | -2 | 3
Cc1ccc(-c2c(C)cc3oc(=O)cc(-c4ccccc4)c3c2C)cc1 | 0 | 7 | 2 | -2 | · | ·
O=C(CN1CCOCC1)Nc1ccc([N+](=O)[O-])cc1Br | 1 | 15 | -2 | -2 | · | ·
CCOC(=O)C(C(=O)OCC)C(C)(C)/C(C)=N\Nc1ccc([N+](=O)[O-])cc1[N+](=O)[O-] | 2 | 16 | 2 | -3 | · | ·
N#C/C(=C\c1ccc(-c2ccc(F)cc2)o1)C(=O)Nc1nc(-c2cccs2)cs1 | 2 | 12 | 39* | -3 | 19* | 1
CC1CC(C)CN(S(=O)(=O)c2ccc(C(=O)Nc3sccc3C(N)=O)cc2)C1 (stereo unspecified) | 0 | 5 | 13* | -1 | 14* | 11
COc1ccc(NC(=O)CSc2nc(C)c3c(c2C#N)CCCC3)cc1 | 1 | 4 | 1 | 1 | · | ·
CCCN(CCC)Cc1c(C(=O)N/N=C/c2ccncc2)nnn1-c1nonc1N | -2 | 9 | -2 | 0 | · | ·
O=C(OCC(=O)c1c[nH]c2ccccc12)c1cc2ccccc2cc1O | 1 | -1 | 12* | -6 | 3 | 3
CC(c1ccccc1)n1cc(C(=O)NCc2ccccn2)nn1 (stereo unspecified) | -1 | 20 | 0 | -2 | · | ·
CCc1nnc(NC(=O)c2ccc(COc3cccc(C)c3)o2)s1 | 1 | 19 | 14* | -1 | 3 | 2
Cc1cc(C)nc(SCCS(=O)Cc2ccc(Cl)cc2)n1 (stereo unspecified) | 0 | -1 | 0 | 6 | · | ·
CCOC(=O)c1sc(NC(=O)c2cc3n(n2)C(C(F)(F)F)CC(c2cccs2)N3)c(C(=O)OCC)c1C (stereo unspecified) | 2 | 2 | 0 | -3 | · | ·
Cc1ccc(/C=C2\SC(=S)N(c3c(C)n(C)n(-c4ccccc4)c3=O)C2=O)cc1 | 3 | 14 | -2 | -3 | · | ·
CCOC(=O)C1(C)CCN1C(=O)c1ccc(OC)c(OC)c1 (stereo unspecified) | 2 | 0 | -1 | 0 | · | ·
CCOc1ccc(NC(=O)CSc2nc(-c3cccs3)cc(C(F)(F)F)n2)c([N+](=O)[O-])c1 | 1 | -7 | 16* | -5 | 26* | 7
SMILES | MsrA inhibitor | MC4R antagonist | MC4R barr agon | MsrA act | MC4R barr ag | MOR DOR agonist
CC(c1ccccc1)c1nnc(NC(=O)Nc2ccccc2F)s1 (stereo unspecified) | 0 | 8 | 10* | -2 | 3 | 6
CCOc1cc(/C=N/N=C(\N)c2nonc2N)cc(Br)c1OCc1cccc2ccccc12 | 0 | 1 | 31* | -4 | 11* | 8
COc1ccc(C=NNC(=O)NN=Cc2ccc(OC)c(OC)c2)cc1OC | 3 | -2 | 1 | -5 | · | ·
COCCNC(=S)N(CCc1c(C)[nH]c2ccc(Cl)cc12)Cc1cccnc1 | 1 | 3 | 0 | -2 | · | ·
CCc1ccc(NC(=O)c2ccc3c(c2)C(=O)N(CCOC)C3Nc2ccc(CC)cc2)cc1 (stereo unspecified) | -1 | 1 | 12* | 0 | 3 | 9
CC(C)NC(=O)C(=O)Nc1cc2c3c(c1)CCC(=O)N3CCC2 | 2 | 7 | 1 | -8 | · | ·
Cc1cccc(C(=O)Nc2ccc(O)c3c(=O)cc(-c4ccccc4Cl)oc23)c1 | 2 | 7 | 17* | -7 | 0 | 3
FC(F)(F)c1nc2nc(Cl)c(Cl)nc2[nH]1 | 4 | 5 | -1 | -4 | · | ·
Cc1cc(C)c(S(=O)(=O)Nc2ccccc2C(=O)N2CCOCC2)c(C)c1 | -1 | 12 | -2 | -2 | · | ·
O=S(=O)(Nc1ccc(-c2ccccc2)cc1)c1ccccc1 | 0 | 5 | 14* | -3 | 6 | 7
COc1ccccc1CC(=O)Nc1ccc(-c2noc(COc3ccc(Cl)c(C)c3)n2)cc1 | 0 | 9 | 10* | -1 | 1 | 7
Cc1cccc(C)c1OCC(=O)OC/C(O)=C(\C#N)c1nc2ccccc2[nH]1 | 1 | 3 | 21* | -8 | 5 | 8
Cc1cc(NC(=O)CSc2nc(-c3ccc(Cl)cc3)cs2)no1 | 1 | -3 | 18* | -2 | 8 | 8
O=CNc1cc(-c2cccc(F)c2)cn2c(-c3ccc(F)cc3)cnc12 | 0 | 17 | 12* | 0 | 16* | 4
COC(=O)c1cc2ccccc2c(-c2c(O)ccc3ccccc23)c1O | 1 | -17 | 17* | -1 | 13* | 10
COc1ccc(OCC(O)Cn2c(Br)nc3c2c(=O)[nH]c(=O)n3C)cc1 (stereo unspecified) | -1 | -8 | -2 | -1 | · | ·
COc1ccc(NC(=O)CN(C)C(=O)C2CC(=O)N(c3cccc4ccccc34)C2)cc1 (stereo unspecified) | 0 | 1 | -1 | -2 | · | ·
COc1ccc(-c2cc(C(=O)NCCCN3CCOCC3)c3ccccc3n2)cc1OC | 4 | 8 | 0 | -2 | · | ·
CCn1c(SCC(=O)Nc2ccc(C(C)=O)cc2)nc2nc3c(cc2c1=O)COC(C)(C)C3 | -1 | 10 | 0 | -1 | · | ·
COc1ccc(/C=N/Nc2cc(C)nc3ccc(OC)cc23)c(OC)c1 | -1 | -12 | 32* | -2 | 57* | 43*
N#CNC(=Nc1cccc(C(F)(F)F)c1)SCc1ccc(C(=O)O)cc1 | 1 | 12 | 0 | -1 | · | ·
COc1c(Cl)cc(Cl)cc1CNCCNCCO | -1 | 7 | -1 | -2 | · | ·
c1ccc(-c2cc(-c3nn4c(-c5ccco5)nnc4s3)c3ccccc3n2)cc1 | · | 10 | 9.7* | -12 | 6 | 3
COc1ccc(NC(=O)c2cc3c(Cl)nc4ccccc4c3s2)cc1OC | 0 | 5 | 11* | -4 | 7 | 8
OC(CNC1CCCCC1)CNC1CCCCC1 | -1 | 19 | 0 | -1 | · | ·

Compound activity as filed in PubChem.
